Data on 7 compounds can be found in ChEMBL document CHEMBL4196207, “Medermycin-Type Naphthoquinones from the Marine-Derived Streptomyces sp. XMA39” (J Nat Prod, 2018).

Molecules are shown by their SMILES. ≈ marks a conversion by molar mass, not a printed value. Positions of bridges follow the written chain, without caps; N, C: chain ends. Non-standard residues stand in square brackets, D forms with d. Residues, ends and D or L forms follow the SMILES beside them. *: point of attachment. Octanoyl(6-Me) = CCC(C)CCCCC(=O)*; Dab = NCC[C@H](N)C(=O)O A value given as a limit tells only on which side of the number the result lay.

Broadly, the IC50 is the concentration that inhibits the measured activity by half. Low values mean greater potency in that assay, high ones weaker potency in that assay. As a reminder, the MIC is the lowest concentration found to suppress growth. A low value points to inhibition by little substance.

In assay [1] the test system is HCT-116. Briefly: Cytotoxicity against human HCT116 cells after 72 hrs by SRB assay. The assay is classed as functional, cell-based. To be noted: HCT-116, 72 h. The method in brief:
(§1)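 SRB assay. Cells were seeded 24 h, then given a range of compound concentrations for 72 h at 37 °C. Fixed with cold 10% TCA for 2 h at 4 °C, washed, stained with 0.4% SRB, rinsed with 1% acetic acid, and dye dissolved in 10 mM Tris. OD read at 515 nm. IC50 by the Reed–Muench method.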
(In general: In SRB staining, fixed cells bind dye roughly in proportion to their protein.)

Assay [2] relates to PC-3. Briefly: Cytotoxicity against human PC3 cells after 72 hrs by SRB assay. To be noted: PC-3, 72 h. The assay is classed as functional, cell-based. The gist of the method:
as §1

The subject of assay [3] is Escherichia coli. Briefly: Antimicrobial activity against Escherichia coli ATCC 25922 after 12 hrs by microdilution method. Format: functional. The settings on record: ATCC 25922, 12 h. The method in brief: (§2)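 Broth microdilution in 96-well plates. A 10 mg/mL DMSO stock was serially diluted in microbial cell suspension, 200 μL final. Plates were incubated at 37 °C for 12 h. MIC was read as the lowest concentration completely clear against a black background. Triplicate. E. coli strain ATCC 25922; C. albicans strain not specified.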
In general terms: Broth dilution looks for growth in wells or tubes with falling amounts of substance.

Assay [4] deals with Candida albicans. Briefly: Antimicrobial activity against Candida albicans after 12 hrs by microdilution method. The assay is classed as functional. The method in brief:
as §2

The subject of assay [5] is Staphylococcus aureus. Briefly: Antimicrobial activity against methicillin-resistant Staphylococcus aureus ATCC 43300 after 12 hrs by microdilution method. To be noted: ATCC 43300, 12 h. The assay is classed as functional. The gist of the method: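 Broth microdilution. Compound stock of 10 mg/mL in DMSO was serially diluted with microbial cell suspension to a series of concentrations in 96-well plates. Plates were incubated at 37 °C for 12 h. MIC is the lowest concentration that stays completely clear against a black background. Vancomycin served as positive control. Tests were run in triplicate.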

For assay [6], the target named is Rho-associated protein kinase 2 (Homo sapiens, UniProt O75116). Briefly: Inhibition of ROCK2 (unknown origin) using SKT S2 as substrate measured after 30 mins by HTRF assay. The gist of the method: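 HTRF KinEASE format. Compound dilutions were added to a substrate/enzyme/ATP mixture and incubated 0.5 h at 37 °C. SA-XL665 and STK antibody–cryptate were then added, followed by 1 h at room temperature before HTRF read-out. Triplicate.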
Chain of Rho-associated protein kinase 2 (O75116 whole entry): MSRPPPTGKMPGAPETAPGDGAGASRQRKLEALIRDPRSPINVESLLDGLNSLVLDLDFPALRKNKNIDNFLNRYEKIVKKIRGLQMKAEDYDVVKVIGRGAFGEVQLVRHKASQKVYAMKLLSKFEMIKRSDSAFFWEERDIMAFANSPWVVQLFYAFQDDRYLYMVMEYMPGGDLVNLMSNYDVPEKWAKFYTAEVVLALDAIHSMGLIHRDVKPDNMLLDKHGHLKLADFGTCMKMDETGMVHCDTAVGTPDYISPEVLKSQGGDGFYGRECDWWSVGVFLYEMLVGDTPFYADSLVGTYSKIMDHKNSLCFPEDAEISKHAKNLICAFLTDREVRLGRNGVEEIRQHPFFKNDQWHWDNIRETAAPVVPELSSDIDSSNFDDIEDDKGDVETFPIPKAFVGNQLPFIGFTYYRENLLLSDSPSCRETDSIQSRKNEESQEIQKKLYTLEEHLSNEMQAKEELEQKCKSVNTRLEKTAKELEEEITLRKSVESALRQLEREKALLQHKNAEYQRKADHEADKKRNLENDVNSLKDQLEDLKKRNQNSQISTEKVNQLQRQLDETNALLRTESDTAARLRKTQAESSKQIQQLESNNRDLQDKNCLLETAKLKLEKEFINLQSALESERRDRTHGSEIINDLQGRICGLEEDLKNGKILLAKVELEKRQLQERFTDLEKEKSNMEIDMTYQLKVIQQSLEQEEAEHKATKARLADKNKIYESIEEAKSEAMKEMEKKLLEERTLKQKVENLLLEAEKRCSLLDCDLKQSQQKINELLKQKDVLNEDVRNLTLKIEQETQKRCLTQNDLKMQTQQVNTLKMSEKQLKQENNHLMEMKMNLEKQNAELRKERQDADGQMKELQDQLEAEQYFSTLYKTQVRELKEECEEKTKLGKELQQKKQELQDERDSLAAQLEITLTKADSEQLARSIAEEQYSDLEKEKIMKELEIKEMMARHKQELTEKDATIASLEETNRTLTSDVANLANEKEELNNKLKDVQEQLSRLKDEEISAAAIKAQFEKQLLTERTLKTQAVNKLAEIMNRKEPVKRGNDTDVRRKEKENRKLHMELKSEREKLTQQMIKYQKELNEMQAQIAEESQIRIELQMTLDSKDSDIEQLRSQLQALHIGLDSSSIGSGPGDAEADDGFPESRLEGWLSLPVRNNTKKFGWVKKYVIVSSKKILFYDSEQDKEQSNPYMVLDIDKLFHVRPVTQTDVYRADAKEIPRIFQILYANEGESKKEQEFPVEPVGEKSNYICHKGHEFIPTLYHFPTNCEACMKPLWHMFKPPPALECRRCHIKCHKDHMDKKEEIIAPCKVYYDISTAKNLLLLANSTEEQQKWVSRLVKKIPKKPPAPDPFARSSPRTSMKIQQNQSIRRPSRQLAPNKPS
(In general: In TR-FRET formats the signal depends on donor and acceptor labels being close together.)

Consider `C[C@H]1O[C@@H]2CC(=O)O[C@@H]2c2oc(=O)c3ccc([C@H]4C[C@@H](N(C)C)[C@H](O)[C@@H](C)O4)c(O)c3c(=O)c21`, for which the results for the IC50 in assay [1], in assay [2] and in assay [6] were over 40 µM, over 40 µM and over 20 µM, respectively. The MIC stood at 8 µg/mL (≈ 16.9 µM) in assay [3], 7 µg/mL (≈ 14.8 µM) in assay [4] and 12 µg/mL (≈ 25.3 µM) in assay [5].

As to `COC(=O)C[C@H]1OC(C)=C2C(=O)c3c(ccc([C@H]4C[C@@H](N(C)C)[C@H](O)[C@@H](C)O4)c3O)C(=O)C2=C1O`, the figures for the IC50 in assay [1], in assay [2] and in assay [6] were 2.9 µM, 19 µM and 9 µM, respectively. Also, the MIC in assay [3] was found to be 4 µg/mL (≈ 8.21 µM); in assay [4] it was 6 µg/mL (≈ 12.3 µM); in assay [5] it was 3 µg/mL (≈ 6.15 µM).

Regarding `C[C@H]1O[C@@H]2CC(=O)O[C@@H]2C2=C1C(=O)c1c(ccc([C@H]3C[C@@H](N(C)C)[C@H](O)[C@@H](C)O3)c1O)C2=O` [LACTOQUINOMYCIN], the IC50 in assay [1] came to 0.043 µM; in assay [2], 0.015 µM; in assay [6], 0.011 µM. Also, the values for the minimal inhibitory concentration (MIC) in assay [3], in assay [4] and in assay [5] were 2 µg/mL (≈ 4.37 µM), 5 µg/mL (≈ 10.9 µM) and 0.25 µg/mL (≈ 0.546 µM), respectively.

Compound `C[C@@H]1[C@H](O)[C@@H](C)/C=C/C=C/C=C/C=C/C=C/C=C/C=C/[C@H](O[C@@H]2O[C@H](C)[C@@H](O)[C@H](N)[C@@H]2O)C[C@@H]2O[C@](O)(C[C@@H](O)C[C@@H](O)[C@H](O)CC[C@@H](O)C[C@@H](O)CC(=O)O[C@H]1C)C[C@H](O)[C@H]2C(=O)O` [AMPHOTERICIN B] showed a minimum inhibitory concentration (MIC) in assay [4] of 2 µg/mL (≈ 2.16 µM).

On to `COC(=O)C[C@H]1O[C@H](C)c2c(oc(=O)c3ccc([C@H]4C[C@@H](N(C)C)[C@H](O)[C@@H](C)O4)c(O)c3c2=O)[C@H]1O`, for which the IC50 in assay [1] is over 40 µM; in assay [2], over 40 µM; in assay [6] it was over 20 µM. Further, the MIC was 10 µg/mL (≈ 19.8 µM) in assay [3], 10 µg/mL (≈ 19.8 µM) in assay [4] and 15 µg/mL (≈ 29.7 µM) in assay [5].

As for `COC(=O)C[C@@H]1C[C@@]2(O)C(=O)c3ccc([C@H]4C[C@@H](N(C)C)[C@H](O)[C@@H](C)O4)c(O)c3C(=O)[C@]2(O)[C@@H](C)O1`, the concentration for half-maximal inhibition (IC50) is 4.4 µM in assay [1], 16 µM in assay [2] and over 20 µM in assay [6]. Besides, the minimal inhibitory concentration (MIC) stood at 5 µg/mL (≈ 9.85 µM) in assay [3], 9 µg/mL (≈ 17.7 µM) in assay [4] and 6 µg/mL (≈ 11.8 µM) in assay [5].

For the compound `CCC(C)CCCCC(=O)N[C@@H](CCN)C(=O)N[C@H](C(=O)N[C@@H](CCN)C(=O)N[C@H]1CCNC(=O)[C@H]([C@@H](C)O)NC(=O)[C@H](CCN)NC(=O)[C@H](CCN)NC(=O)[C@H](CC(C)C)NC(=O)[C@@H](Cc2ccccc2)NC(=O)[C@H](CCN)NC1=O)[C@@H](C)O` (some centres not stated) ({Octanoyl(6-Me)}-[Dab]T[Dab][Dab][Dab][dF]L[Dab][Dab]T; lactam 4-C), the MIC in assay [3] stood at 2 µg/mL (≈ 1.66 µM).
